From ChEMBL document CHEMBL3046654, “Penoxsulam--structure-activity relationships of triazolopyrimidine sulfonamides” (Bioorg Med Chem, 2009)

Columns and labels:
Pontederia vaginalis [1] = assay: Post-emergence herbicidal activity against three-leaf stage Monochoria vaginalis under green-house condition by water injection treatment method; assay type: functional
Method in brief: (§1)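 Greenhouse paddy test. Seed was sown on saturated Metro Mix, covered with about 0.5 cm mix and held 48 h dark at 30 °C, 95% RH; about 15 d from seed soaking to treatment. Treatment solution was injected into the water. Rates were set per pot surface area, with serial rates made by halving the volume delivered. Held at 16 h day length, 29 °C.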

Cyperus difformis = assay: Post-emergence herbicidal activity against three-leaf stage Cyperus difformis under green-house condition by water injection treatment method; assay type: functional; method in brief: as §1
[2] = system: Schoenoplectiella juncoides; assay: Post-emergence herbicidal activity against three-leaf stage Schoenoplectiella juncoides under green-house condition by water injection treatment method; assay type: functional; method in brief: as §1
Echinochloa crus-galli [3] = assay: Post-emergence herbicidal activity against three-leaf stage Echinochloa crus-galli (barnyard grass) under green-house condition by water injection treatment method; assay type: functional; method in brief: as §1
Oryza sativa [4] = assay: Phytotoxicity against three-leaf stage Oryza sativa (rice) under green-house condition by water injection treatment method; assay type: organism-based; method in brief: as §1
[5] = system: Schoenoplectiella juncoides; assay: Post-emergence herbicidal activity against two to three-leaf stage Schoenoplectiella juncoides under field condition by foliar application method; assay type: functional
Echinochloa crus-galli [6] = assay: Post-emergence herbicidal activity against 2-3-leaf stage Echinochloa crus-galli (barnyard grass) under field condition by foliar application method; assay type: functional
Oryza sativa [7] = assay: Phytotoxicity against two to three-leaf stage indica Oryza sativa (rice) under field condition by foliar application method; assay type: organism-based; conditions: in vivo
[8] = system: Schoenoplectiella juncoides; assay: Post-emergence herbicidal activity against three-leaf stage Schoenoplectiella juncoides under field condition by water injection treatment method; assay type: functional
Method in brief: (§2)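 Field trials: water-injected treatment applied to transplanted japonica rice and to weeds at the three-leaf stage, under rice-growing conditions in several countries.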

Pontederia vaginalis [9] = assay: Post-emergence herbicidal activity against three-leaf stage Monochoria vaginalis under field condition by water injection treatment method; assay type: functional; method in brief: as §2
Oryza sativa [10] = assay: Phytotoxicity against three-leaf stage Oryza sativa (rice) under field condition by water injection treatment method; assay type: organism-based; method in brief: as §2
Echinochloa crus-galli [11] = assay: Post-emergence herbicidal activity against three-leaf stage Echinochloa crus-galli (barnyard grass) under field condition by water injection treatment method; assay type: functional; method in brief: as §2
Ipomoea hederacea = assay: Post-emergence herbicidal activity against Ipomoea hederacea (ivy-leaved morning glory) compound treated as foliar application measured after 2 weeks; assay type: functional
Method in brief: (§3)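 Greenhouse post-emergence foliar screen in 64 cm² pots. Seed treatments were used on some species to aid germination. Plants were grown 7–21 days at 23–29 °C day/22–28 °C night under a 15 h photoperiod. Sprayed at 2–12 cm height and the 1–4 true leaf stage.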

Veronica hederifolia = assay: Post-emergence herbicidal activity against Veronica hederifolia compound treated as foliar application measured after 2 weeks; assay type: functional; method in brief: as §3
Abutilon theophrasti = assay: Post-emergence herbicidal activity against Abutilon theophrasti (velvetleaf) compound treated as foliar application measured after 2 weeks; assay type: functional; method in brief: as §3
Amaranthus retroflexus = assay: Post-emergence herbicidal activity against Amaranthus retroflexus compound treated as foliar application measured after 2 weeks; assay type: functional; method in brief: as §3
Ipomoea = assay: Post-emergence herbicidal activity against Ipomoea spp. compound treated as foliar application measured after 2 weeks; assay type: functional; method in brief: as §3
Helianthus = assay: Post-emergence herbicidal activity against Helianthus spp. compound treated as foliar application measured after 2 weeks; assay type: functional; method in brief: as §3
Chenopodium album = assay: Post-emergence herbicidal activity against Chenopodium album compound treated as foliar application measured after 2 weeks; assay type: functional; method in brief: as §3
Datura stramonium = assay: Post-emergence herbicidal activity against Datura stramonium compound treated as foliar application measured after 2 weeks; assay type: functional; method in brief: as §3
Xanthium strumarium = assay: Post-emergence herbicidal activity against Xanthium strumarium (cocklebur) compound treated as foliar application measured after 2 weeks; assay type: functional; method in brief: as §3
[12] = Inhibition of acetolactatae synthase; conditions: read-out: I50
Method in brief: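 Barley ALS: etiolated shoots of 5–6 d old Hector Spring barley homogenized at 0–4 °C in 20 mM HEPES pH 7.2, 1 mM EDTA, 5 mM DTT, then 33% (NH4)2SO4 cut. Reaction: 20 mM HEPES pH 7.2, 5 mM MgCl2, 0.25 mM TPP, FAD, 22.5 mM pyruvate, 0.7% DMSO final, 37 °C, 30 min. Acid decarboxylation to acetoin, then creatine/1-naphthol colour read at 530 nm. Reported as I50 (nM).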

Avena fatua = assay: Post-emergence herbicidal activity against Avena fatua compound treated as foliar application measured after 2 weeks; assay type: functional; method in brief: as §3
Oryza sativa [13] = assay: Phytotoxicity against Oryza sativa (rice); assay type: organism-based; conditions: in vivo
Digitaria sanguinalis = assay: Post-emergence herbicidal activity against Digitaria sanguinalis (hairy crabgrass) compound treated as foliar application measured after 2 weeks; assay type: functional; method in brief: as §3
Sorghum halepense = assay: Post-emergence herbicidal activity against Sorghum halepense (Johnson grass) compound treated as foliar application measured after 2 weeks; assay type: functional; method in brief: as §3
Setaria faberi = assay: Post-emergence herbicidal activity against Setaria faberi (Giant Foxtail) compound treated as foliar application measured after 2 weeks; assay type: functional; method in brief: as §3
Echinochloa crus-galli [14] = assay: Post-emergence herbicidal activity against Echinochloa crus-galli (barnyard grass) compound treated as foliar application measured after 2 weeks; assay type: functional; method in brief: as §3
Alopecurus = assay: Post-emergence herbicidal activity against Alopecurus spp. compound treated as foliar application measured after 2 weeks; assay type: functional; method in brief: as §3
Fallopia convolvulus = assay: Post-emergence herbicidal activity against Fallopia convolvulus compound treated as foliar application measured after 2 weeks; assay type: functional; method in brief: as §3
Stellaria media = assay: Post-emergence herbicidal activity against Stellaria media compound treated as foliar application measured after 2 weeks; assay type: functional; method in brief: as §3
Echinochloa crus-galli [15] = assay: Post-emergence herbicidal activity against 3-4-leaf stage Echinochloa crus-galli (barnyard grass) under field condition by foliar application method; assay type: functional
Oryza sativa [16] = assay: Phytotoxicity against three to four-leaf stage japonica Oryza sativa (rice) under field condition by foliar application method; assay type: organism-based; conditions: in vivo
Sesbania herbacea = assay: Post-emergence herbicidal activity against three to four-leaf stage Sesbania herbacea under field condition by foliar application method; assay type: functional

Row | Compound | GR80 (Pontederia vaginalis [1]) | GR80 (Cyperus difformis) | GR80 [2] | GR80 (Echinochloa crus-galli [3]) | GR20 (Oryza sativa [4]) | GR80 (Ipomoea hederacea) | GR80 (Veronica hederifolia) | GR80 (Abutilon theophrasti) | GR80 (Amaranthus retroflexus) | GR80 (Ipomoea) | GR80 (Helianthus) | GR80 (Chenopodium album) | GR80 (Datura stramonium) | GR80 (Xanthium strumarium) | GR80 (Avena fatua) | GR20 (Oryza sativa [13]) | GR80 (Digitaria sanguinalis) | GR80 (Sorghum halepense) | GR80 (Setaria faberi) | GR80 (Echinochloa crus-galli [14]) | also measured
1 | COc1cnc(OC)n2nc(NS(=O)(=O)c3c(OCC(F)(F)F)cccc3C(F)(F)F)nc12 | 5 gAi/ha | 36 gAi/ha | 21 gAi/ha | 19 gAi/ha | 51 gAi/ha | – | – | – | – | – | – | – | – | – | – | – | – | – | – | – | –
2 | COc1cnc(OC)n2nc(NS(=O)(=O)c3c(OC(CF)CF)cccc3C(F)(F)F)nc12 | 1 gAi/ha | 31 gAi/ha | 9 gAi/ha | 14 gAi/ha | 140 gAi/ha | – | – | – | – | – | – | – | – | – | – | – | – | – | – | – | GR80 [5]: 20 gAi/ha; GR80 (Echinochloa crus-galli [6]): 15 gAi/ha; GR10 (Oryza sativa [7]): > 70 gAi/ha; GR80 [8]: 15 gAi/ha; GR80 (Pontederia vaginalis [9]): 12 gAi/ha; GR10 (Oryza sativa [10]): 70 gAi/ha; GR80 (Echinochloa crus-galli [11]): 35 gAi/ha
3 | COc1nccc2nc(NS(=O)(=O)c3c(Cl)cccc3Cl)nn12 | – | – | – | – | – | 475 ppm | 475 ppm | 475 ppm | 475 ppm | 475 ppm | 475 ppm | 475 ppm | 475 ppm | 475 ppm | 500 ppm | 500 ppm | 500 ppm | 500 ppm | 500 ppm | 500 ppm | IC50 [12]: 1040 nM; GR80 (Alopecurus): 500 ppm; GR80 (Fallopia convolvulus): 475 ppm; GR80 (Stellaria media): 475 ppm
4 | COc1cnc(OC)n2nc(NS(=O)(=O)c3c(Cl)cccc3Cl)nc12 | – | – | – | – | – | 2 ppm | 2 ppm | 2 ppm | 2 ppm | 2 ppm | 2 ppm | 2 ppm | 2 ppm | 2 ppm | 8 ppm | 8 ppm | 8 ppm | 8 ppm | 8 ppm | 4 ppm | IC50 [12]: 0.6 nM; GR80 (Alopecurus): 8 ppm; GR80 (Fallopia convolvulus): 2 ppm; GR80 (Stellaria media): 2 ppm
5 | CCOc1cccc(C(F)(F)F)c1S(=O)(=O)Nc1nc2c(OC)cnc(OC)n2n1 | 1 gAi/ha | – | 3 gAi/ha | 1 gAi/ha | 1 gAi/ha | 2 ppm | 2 ppm | 2 ppm | 2 ppm | 2 ppm | 2 ppm | 2 ppm | 2 ppm | 2 ppm | 191 ppm | 250 ppm | 191 ppm | 191 ppm | 191 ppm | 4 ppm | GR80 (Alopecurus): 191 ppm; GR80 (Fallopia convolvulus): 2 ppm; GR80 (Stellaria media): 2 ppm
6 | COc1cnc(OC)n2nc(NS(=O)(=O)c3c(OCCF)cccc3C(F)(F)F)nc12 | 5.2 gAi/ha | 8 gAi/ha | 9 gAi/ha | 10 gAi/ha | 14 gAi/ha | 6 ppm | 6 ppm | 6 ppm | 6 ppm | 6 ppm | 6 ppm | 6 ppm | 6 ppm | 6 ppm | 66 ppm | 250 ppm | 66 ppm | 66 ppm | 66 ppm | 1 ppm | GR80 (Echinochloa crus-galli [15]): 12 gAi/ha; GR10 (Oryza sativa [16]): 12 gAi/ha; GR80 [5]: 4 gAi/ha; GR80 (Echinochloa crus-galli [6]): 5 gAi/ha; GR10 (Oryza sativa [7]): > 70 gAi/ha; GR80 [8]: 5 gAi/ha; GR80 (Pontederia vaginalis [9]): 4.4 gAi/ha; GR10 (Oryza sativa [10]): 8 gAi/ha; GR80 (Echinochloa crus-galli [11]): 19 gAi/ha; GR80 (Alopecurus): 66 ppm; GR80 (Fallopia convolvulus): 6 ppm; GR80 (Stellaria media): 6 ppm; GR80 (Sesbania herbacea): 10 gAi/ha
7 | COc1cnc(OC)n2nc(NS(=O)(=O)c3c(OCC(F)F)cccc3C(F)(F)F)nc12 [PENOXSULAM] | <2 gAi/ha | 14 gAi/ha | 12 gAi/ha | 12 gAi/ha | 75 gAi/ha | – | – | – | – | – | – | – | – | – | – | – | – | – | – | – | GR80 (Echinochloa crus-galli [15]): 9 gAi/ha; GR10 (Oryza sativa [16]): 65 gAi/ha; GR80 [5]: 6 gAi/ha; GR80 (Echinochloa crus-galli [6]): 7 gAi/ha; GR10 (Oryza sativa [7]): > 70 gAi/ha; GR80 [8]: 9 gAi/ha; GR80 (Pontederia vaginalis [9]): 6 gAi/ha; GR10 (Oryza sativa [10]): 35 gAi/ha; GR80 (Echinochloa crus-galli [11]): 26 gAi/ha; GR80 (Sesbania herbacea): 7 gAi/ha
